# Experimental data collected from several papers.
# Lines come from different studies, so protocols differ.
# Target: Vascular endothelial growth factor receptor 1 (FLT1, Homo sapiens, UniProt P17948)
Compound,test,setting,endpoint,result
CCCCC(=O)Nc1ccc(-c2ccc3ncn(CCC)c(=O)c3c2)cn1,"binding, competition with immobilised ligand",0.5 µM,remaining binding,98%
CC(C)S(=O)(=O)c1ccc2nccc(Nc3ccc4sc(C5CCCC5)nc4c3)c2c1,"enzyme activity, inhibitor",1 µM,activity vs control,107%
C=CC(=O)N1CCC[C@@H](n2nc(-c3ccc(Oc4ccccc4)cc3)c3c(N)ncnc32)C1,"enzyme activity, inhibitor",1 µM,inhibition,33%
C1=C/COCc2cc(ccc2OCCN2CCCC2)Nc2nccc(n2)-c2cccc(c2)COC/1,binding,0.1 µM,remaining binding,64%
C[C@H]1CC[C@H](n2c3cnccc3c3cnc(Nc4ccc5c(n4)CCN(C(=O)CO)C5)nc32)CC1,"cell-free assay, competition with immobilised ligand",1 µM,remaining binding,93%
CO[C@@H]1[C@H](N(C)C(=O)c2ccccc2)C[C@H]2O[C@]1(C)n1c3ccccc3c3c4c(c5c6ccccc6n2c5c31)C(=O)NC4,"enzyme activity, inhibitor",1 µM,inhibition,57%
O=C1C=C(Nc2ccc(OCc3cn(Cc4ccc(Cl)c(Cl)c4)nn3)cc2)C(=O)c2ccccc21,"enzyme activity, inhibitor, radiometric",10 µM,inhibition,-38%
CN1CCN(C(=O)c2ccc(NC(=O)Nc3ccc(N(C)c4ccnc(Nc5ccc(CS(C)(=O)=O)cc5)n4)cc3)cc2)CC1,"binding, competition with immobilised ligand",1 µM,remaining binding,0.4%
